In PMC3799459 (Nucleic Acids Research, 2013):
One block for each molecule: values may come before it.

Columns and labels:
[1] = target: T1, DNMT1 (Homo sapiens, UniProt P26358); experiment: SAM-competition assay on DNMT1; format: biochemical; conditions: SAM 0.5-15 µM, DNA duplex 1.0 µM, inhibitor IC10 to IC80
Summary of the method: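 DNMT1 Flashplate SPA in HEPES pH 7.2 buffer, 37°C, 2 h. [methyl-3H]SAM (0.6 TBq/mmol, isotopic dilution 1*:1) varied 0.5–15 µM at fixed 1.0 µM biotinylated DNA duplex. Test compound adjusted from IC10 to IC80 for each SAM level. IC50 at each SAM concentration from sigmoidal variable-slope fit; apparent kinetic constants per compound concentration by Michaelis–Menten fitting.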

[2] = target: T1, DNMT1; experiment: DNA-competition assay on DNMT1; format: biochemical; conditions: DNA duplex 0.05-1.0 µM, SAM 15 µM (1*:2), inhibitor IC10 to IC80
Summary of the method: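 Streptavidin Flashplate SPA with DNMT1 in HEPES pH 7.2 reaction buffer (EDTA, KCl, BSA), 37°C for 2 h. Biotinylated DNA duplex varied 0.05–1.0 µM; [methyl-3H]SAM (0.6 TBq/mmol) fixed at 15 µM, isotopic dilution 1*:2. Test compound adjusted from IC10 to IC80 at each DNA level. IC50 per DNA concentration from sigmoidal variable-slope fit; apparent kinetic constants from Michaelis–Menten fits at each compound concentration.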

[3] = target: T1, DNMT1; experiment: DMSO tolerance of the DNMT1 Flashplate assay; format: biochemical
[4] = target: human DNMT3A (DNMT3A-C) (Homo sapiens, UniProt Q9Y6K1); experiment: DNMT3A Flashplate SPA inhibition assay; format: biochemical
Chain of human DNMT3A (DNMT3A-C) (Q9Y6K1 624-912): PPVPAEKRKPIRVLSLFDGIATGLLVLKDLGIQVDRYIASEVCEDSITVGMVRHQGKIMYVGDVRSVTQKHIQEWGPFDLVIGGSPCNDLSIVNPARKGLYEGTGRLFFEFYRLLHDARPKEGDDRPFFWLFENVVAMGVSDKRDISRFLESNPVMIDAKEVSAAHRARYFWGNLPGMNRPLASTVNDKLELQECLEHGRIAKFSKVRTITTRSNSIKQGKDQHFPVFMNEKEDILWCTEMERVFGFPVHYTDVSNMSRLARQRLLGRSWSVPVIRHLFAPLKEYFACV

[5] = target: M.SssI (Spiroplasma monobiae, UniProt P15840); experiment: M.SssI Flashplate SPA inhibition assay; format: biochemical, bacterial
Chain of M.SssI (P15840 whole entry): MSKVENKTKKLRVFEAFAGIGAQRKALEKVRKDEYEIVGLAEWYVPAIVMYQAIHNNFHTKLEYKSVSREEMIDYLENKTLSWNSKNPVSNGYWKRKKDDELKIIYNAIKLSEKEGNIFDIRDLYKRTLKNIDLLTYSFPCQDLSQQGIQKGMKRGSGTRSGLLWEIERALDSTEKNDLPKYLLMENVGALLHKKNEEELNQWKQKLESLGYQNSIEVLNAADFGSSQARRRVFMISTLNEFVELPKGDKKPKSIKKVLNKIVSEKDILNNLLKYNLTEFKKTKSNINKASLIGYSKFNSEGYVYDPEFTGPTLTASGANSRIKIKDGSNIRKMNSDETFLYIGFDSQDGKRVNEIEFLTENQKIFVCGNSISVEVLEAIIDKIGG
Summary of the method: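 Purchased M.SssI at 100 nM with 0.3 µM biotinylated non-methylated duplex and 1 µM SAM/[methyl-3H]SAM mix (3:1) in 1X NEBuffer 2; test compound ≤1% DMSO; 1 h at 37°C. Stopped in streptavidin Flashplate with 20 µM SAH, Tris-HCl pH 7.4; 1 h RT binding, Tween washes, scintillation cpm. %inhibition vs no-enzyme and no-compound controls; sigmoidal fit; two experiments in duplicate.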

[6] = target: T1, DNMT1; experiment: Km determination of DNMT1 substrates; format: biochemical; conditions: read-out: Km of DNA for DNMT1; DNA 0.05-1.0 µM, 15 µM SAM

T1 sequence (P26358 whole entry): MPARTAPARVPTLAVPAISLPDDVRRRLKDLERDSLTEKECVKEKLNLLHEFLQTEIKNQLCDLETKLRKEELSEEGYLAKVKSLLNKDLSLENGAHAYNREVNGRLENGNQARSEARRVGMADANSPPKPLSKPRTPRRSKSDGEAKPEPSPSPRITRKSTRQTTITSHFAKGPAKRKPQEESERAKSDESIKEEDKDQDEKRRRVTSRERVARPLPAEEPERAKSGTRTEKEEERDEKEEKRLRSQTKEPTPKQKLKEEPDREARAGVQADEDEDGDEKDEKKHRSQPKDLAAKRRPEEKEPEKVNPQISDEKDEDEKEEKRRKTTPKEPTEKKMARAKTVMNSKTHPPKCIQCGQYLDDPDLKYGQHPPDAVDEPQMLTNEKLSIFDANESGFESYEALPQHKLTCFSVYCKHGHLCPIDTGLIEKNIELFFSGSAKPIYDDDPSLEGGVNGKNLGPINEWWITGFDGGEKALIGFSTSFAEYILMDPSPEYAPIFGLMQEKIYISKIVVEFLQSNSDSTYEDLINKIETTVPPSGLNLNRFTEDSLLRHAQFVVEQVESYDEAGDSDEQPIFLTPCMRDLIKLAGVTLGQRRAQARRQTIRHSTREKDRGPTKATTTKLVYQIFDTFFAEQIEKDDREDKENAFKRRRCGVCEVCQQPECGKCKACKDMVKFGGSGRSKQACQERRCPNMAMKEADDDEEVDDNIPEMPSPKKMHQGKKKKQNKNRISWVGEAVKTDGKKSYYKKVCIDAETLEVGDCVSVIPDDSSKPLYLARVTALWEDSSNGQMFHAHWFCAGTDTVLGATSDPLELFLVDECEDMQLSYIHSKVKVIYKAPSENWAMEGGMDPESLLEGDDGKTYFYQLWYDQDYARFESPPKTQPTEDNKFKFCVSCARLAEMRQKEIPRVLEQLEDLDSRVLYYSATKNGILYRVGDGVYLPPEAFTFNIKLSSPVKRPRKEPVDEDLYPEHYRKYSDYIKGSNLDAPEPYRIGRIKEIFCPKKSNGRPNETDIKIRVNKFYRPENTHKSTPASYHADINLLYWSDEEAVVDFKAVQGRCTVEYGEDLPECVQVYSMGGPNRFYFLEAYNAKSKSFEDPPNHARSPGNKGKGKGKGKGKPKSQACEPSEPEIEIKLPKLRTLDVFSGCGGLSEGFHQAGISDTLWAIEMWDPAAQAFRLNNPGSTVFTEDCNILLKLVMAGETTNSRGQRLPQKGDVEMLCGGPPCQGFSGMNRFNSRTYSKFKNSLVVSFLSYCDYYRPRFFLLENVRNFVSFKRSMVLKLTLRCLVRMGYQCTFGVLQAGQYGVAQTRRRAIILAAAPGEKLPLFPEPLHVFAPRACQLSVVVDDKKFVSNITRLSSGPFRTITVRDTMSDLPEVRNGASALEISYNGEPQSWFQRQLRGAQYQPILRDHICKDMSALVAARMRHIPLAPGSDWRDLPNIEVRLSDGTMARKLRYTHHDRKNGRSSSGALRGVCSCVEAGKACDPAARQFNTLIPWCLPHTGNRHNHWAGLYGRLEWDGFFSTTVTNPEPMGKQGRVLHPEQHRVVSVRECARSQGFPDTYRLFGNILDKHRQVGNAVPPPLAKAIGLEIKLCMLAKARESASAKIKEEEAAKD

Mechanism of inhibition towards SAM [1]: SAM non-competitive inhibitor
Mechanism of inhibition towards DNA [2]: uncompetitive behavior
Molecule: O=C1c2ccccc2OC(c2ccccc2)C1(Cl)[N+](=O)[O-] (stereo not drawn) [Compound 47, 3-chloro-3-nitroflavanone]

Mechanism of inhibition towards SAM [1]: SAM-competitive
Mechanism of inhibition towards DNA [2]: uncompetitive inhibition
IC50 [4]: 1.8 ± 0.6 µM
IC50 [5]: 45 ± 7 µM
Molecule: Nc1ncnc2c1ncn2[C@@H]1O[C@H](C[C@@H](N)CC[C@H](N)C(=O)O)[C@@H](O)[C@H]1O [Sinefungin]

More lines, now with the values behind:

Molecule: C[S+](C)[O-] [DMSO]
Stimulation of DNMT1 activity ([3]; 1 to 10% (v/v) DMSO): < 10%
Effect on DNMT1 activity ([3]; 15 to 50% (v/v) DMSO): inhibition

B1: DNA: biotinylated hemimethylated DNA duplex with 8 CpG, substrate of DNMT1 (Table 1) (nucleic acid)
sense: GATCGCCGATGCGCGAATCGCGATCGATGCGAT
antisense: ATCGCATCGATCGCGATTCGCGCATCGGCGATC
modifications: biotin; hemimethylated CpG; printed: 5′-GATmCGCmCGATGmCGmCGAATmCGmCGATmCGATGmCGAT
Km [6]: ~0.27 µM
